Drawing on ChEMBL document CHEMBL1135962, “The first synthesis and antifungal activities of 9-methoxystrobilurin-type beta-substituted beta-methoxyacrylate” (2002), this text covers Inhibition zone for one molecule.

Experiment [1] concerns Aspergillus fumigatus. The experiment is described as follows: Compound was evaluated for antifungal activity against Aspergillus fumigatum R-1301 as diameter of inhibition zone at a concentration 0.1 ug/disk. It counts as functional. Put shortly:
(§1)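 Disk-diffusion assay against the fungal strain named in the line. Inhibition-zone diameter was measured after 48 h incubation and is the mean of two samples. Scoring codes used: not effective, slightly effective, incomplete inhibition.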

For experiment [2], the system named is Aspergillus fumigatus. The experiment is described as follows: Compound was evaluated for antifungal activity against Aspergillus fumigatum R-1301 as diameter of inhibition zone at a concentration 1 ug/disk. Type of experiment: functional. Put shortly:
as §1

Experiment [3] relates to Aspergillus fumigatus. Description: Compound was evaluated for antifungal activity against Aspergillus fumigatum R-1301 as diameter of inhibition zone at a concentration 10 ug/disk. It counts as functional. A digest of the protocol: as §1
Experiment [4] concerns Candida albicans. The experiment is described as follows: Compound was evaluated for antifungal activity against Candida albicans IFO 1594 as diameter of inhibition zone at a concentration 0.1 ug/disk; SE means slightly effective. It counts as functional, organism-based. Put shortly: as §1
The subject of experiment [5] is Candida albicans. The experiment is described as follows: Compound was evaluated for antifungal activity against Candida albicans IFO 1594 as diameter of inhibition zone at a concentration 1 ug/disk and showed incomplete inhibition. It counts as functional. A digest of the protocol:
as §1

The subject of experiment [6] is Candida albicans. The experiment is described as follows: Compound was evaluated for antifungal activity against Candida albicans IFO 1594 as diameter of inhibition zone at a concentration 10 ug/disk and showed incomplete inhibition. It counts as functional. Put shortly:
as §1

The subject of experiment [7] is Fusarium solani. Description: Compound was evaluated for antifungal activity against Fusarium solani R-2800 as diameter of inhibition zone at a concentration 0.1 ug/disk; NE means not effective. It counts as functional, organism-based. Put shortly: as §1
Experiment [8] relates to Fusarium solani. Description: Compound was evaluated for antifungal activity against Fusarium solani R-2800 as diameter of inhibition zone at a concentration 1 ug/disk; NE means not effective. Type of experiment: functional, organism-based. A digest of the protocol:
as §1

The subject of experiment [9] is Fusarium solani. The experiment is described as follows: Compound was evaluated for antifungal activity against Fusarium solani R-2800 as diameter of inhibition zone at a concentration 10 ug/disk; NE means not effective. It counts as functional, organism-based. Put shortly: as §1
The subject of experiment [10] is Penicillium citrinum. The experiment is described as follows: Compound was evaluated for antifungal activity against penicillium ctrinum R-3703 as diameter of inhibition zone at a concentration 10 ug/disk. Type of experiment: functional. Put shortly:
as §1

The test system of experiment [11] is Penicillium citrinum. The experiment is described as follows: Compound was evaluated for antifungal activity against penicillium ctrinum R-3703 as diameter of inhibition zone at a concentration 0.1 ug/disk and showed incomplete inhibition. It counts as functional. Put shortly: as §1
Experiment [12] relates to Penicillium citrinum. The experiment is described as follows: Compound was evaluated for antifungal activity against penicillium ctrinum R-3703 as diameter of inhibition zone at a concentration 1 ug/disk and showed incomplete inhibition. It counts as functional. A digest of the protocol: as §1
Experiment [13] deals with Saccharomyces cerevisiae. Description: Compound was evaluated for antifungal activity against Saccharomyces cerevisiae IAM 4861 as diameter of inhibition zone at a concentration 10 ug/disk and showed incomplete inhibition. Type of experiment: functional. Put shortly: as §1
Experiment [14] concerns Saccharomyces cerevisiae. Description: Compound was evaluated for antifungal activity against Saccharomyces cerevisiae IAM 4861 as diameter of inhibition zone at a concentration 0.1 ug/disk and showed incomplete inhibition. It counts as functional. A digest of the protocol:
as §1

For experiment [15], the system named is Saccharomyces cerevisiae. The experiment is described as follows: Compound was evaluated for antifungal activity against Saccharomyces cerevisiae IAM 4861 as diameter of inhibition zone at a concentration 1 ug/disk and showed incomplete inhibition. It counts as functional. A digest of the protocol: as §1

The source made the active and inactive calls. No cut-off for these calls is given here.

Consider `CO\C=C(C(=O)OC)/C(C)=C(\C=C\c1ccccc1)OC` [9-METHOXYSTROBILURIN A], for which the Inhibition zone in experiment [1] was 16 mm; in [2], 28 mm; in [3], 38 mm; in [4], “Slightly Effective”; in [5], 32 mm; in [6], 42 mm. The Inhibition zone in [10] was 33 mm; in experiment [11], 19 mm; in experiment [12], 23 mm; in [13], 44 mm; in experiment [14], 13 mm; in experiment [15], 39 mm. The Inhibition zone entry in experiment [7], in experiment [8] and in experiment [9] was “inactive” in each case.
